Measured values from ChEMBL document CHEMBL2046289, “Novel 2-(2-(benzylthio)-1H-benzo[d]imidazol-1-yl)acetic acids: discovery and hit-to-lead evolution of a selective CRTh2 receptor antagonist chemotype” (Bioorg Med Chem Lett, 2012).
≈ marks a conversion by molar mass, not a printed value.

What was measured:
[1] = target: T1, Prostaglandin D2 receptor 2 (Homo sapiens, UniProt Q9Y5Y4); experiment: Displacement of [3H]-PGD2 from human CRTh2 receptor expressed in HEK293 cells; assay type: cell-based
T1 sequence (Q9Y5Y4 whole entry): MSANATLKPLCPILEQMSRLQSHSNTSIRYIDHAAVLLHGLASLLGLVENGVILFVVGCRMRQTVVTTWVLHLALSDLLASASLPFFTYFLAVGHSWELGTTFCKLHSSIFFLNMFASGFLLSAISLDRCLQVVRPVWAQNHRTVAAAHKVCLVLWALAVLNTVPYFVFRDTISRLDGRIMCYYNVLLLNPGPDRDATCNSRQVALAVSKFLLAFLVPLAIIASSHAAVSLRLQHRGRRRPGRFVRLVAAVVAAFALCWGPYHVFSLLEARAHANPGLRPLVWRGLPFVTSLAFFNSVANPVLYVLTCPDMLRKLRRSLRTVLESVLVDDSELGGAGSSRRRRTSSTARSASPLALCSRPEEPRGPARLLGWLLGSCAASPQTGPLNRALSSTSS

[2] = target: T1, Prostaglandin D2 receptor 2; experiment: Antagonist activity at human CRTh2 receptor expressed in HEK293 cells assessed as inhibition of PGD2-induced calcium flux by FLIPR assay; assay type: functional, cell-based
[3] = Volume of distribution at steady state in Wistar rat at 1 mg/kg, iv and 10 mg/kg, po; assay type: ADME, organism-based; conditions: in vivo, read-out: Vdss
Outline: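 Male Wistar rats, 3 animals per experiment; intravenous dose 1 mg/kg and oral dose 10 mg/kg, each given as a solution.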

[4] = target: T2, Cytochrome P450 3A4 (Homo sapiens, UniProt P08684); experiment: Inhibition of CYP3A4 using midazolam as substrate; assay type: ADME
[5] = Stability of the compound in simulated gastric fluid assessed as compound remaining after 1 hr; assay type: physicochemical; conditions: read-out: Stability
Outline: (§1)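 Compound incubated in simulated gastric fluid for 1 h or simulated intestinal fluid for 4 h; unchanged parent recovered quantified by LC-MS, expressed as % parent remaining.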

[6] = target: Cytochrome P450 2C9 (Homo sapiens, UniProt P11712); experiment: Inhibition of CYP2C9; assay type: ADME
[7] = Intrinsic clearance in human liver microsomes assessed per mg protein; assay type: ADME, Microsome; conditions: read-out: CLH
[8] = target: T3, Prostaglandin D2 receptor (Homo sapiens, UniProt Q13258); experiment: Displacement of [3H]-PGD2 from human DP1 receptor expressed in CHO cells; assay type: cell-based
T3 sequence (Q13258 whole entry): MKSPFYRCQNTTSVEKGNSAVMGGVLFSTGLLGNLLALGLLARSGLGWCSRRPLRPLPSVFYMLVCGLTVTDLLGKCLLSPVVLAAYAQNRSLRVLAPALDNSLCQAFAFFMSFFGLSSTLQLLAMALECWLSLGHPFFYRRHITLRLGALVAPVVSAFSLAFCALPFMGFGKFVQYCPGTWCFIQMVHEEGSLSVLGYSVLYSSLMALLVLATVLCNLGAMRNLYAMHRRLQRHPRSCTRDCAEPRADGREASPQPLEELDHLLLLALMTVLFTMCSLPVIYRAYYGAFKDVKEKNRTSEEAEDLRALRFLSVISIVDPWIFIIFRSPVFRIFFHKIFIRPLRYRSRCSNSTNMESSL

[9] = target: T2, Cytochrome P450 3A4; experiment: Inhibition of CYP3A4 using testosterone as substrate; assay type: ADME
[10] = Intrinsic clearance in rat liver microsomes assessed per mg protein; assay type: ADME, Microsome; conditions: read-out: CLH
[11] = target: T1, Prostaglandin D2 receptor 2; experiment: Displacement of [3H]-PGD2 from human CRTh2 receptor expressed in HEK293 cells in presence of 0.5% human serum albumin; assay type: cell-based
[12] = target: Cytochrome P450 2D6 (Homo sapiens, UniProt P10635); experiment: Inhibition of CYP2D6; assay type: ADME
[13] = Solubility of the compound in Tris buffer at pH 9; assay type: physicochemical
[14] = Lipophilicity, log D of the compound at pH 7.4; assay type: physicochemical; conditions: buffer
[15] = Stability of the compound in simulated intestinal fluid assessed as compound remaining after 4 hrs; assay type: physicochemical; conditions: read-out: Stability; outline: as §1
[16] = Intrinsic clearance in rat hepatocytes assessed per 10^6 cells; assay type: ADME, cell-based, Hepatocyte; conditions: read-out: CLH
[17] = Solubility of the compound in phosphate buffer at pH 7; assay type: physicochemical
[18] = Metabolic stability of the compound in human plasma assessed as compound remaining after 4 hrs; assay type: ADME, cell-free; conditions: read-out: Stability
[19] = Solubility of the compound in 0.1 M HCl; assay type: physicochemical; conditions: buffer

T2 sequence (P08684 whole entry): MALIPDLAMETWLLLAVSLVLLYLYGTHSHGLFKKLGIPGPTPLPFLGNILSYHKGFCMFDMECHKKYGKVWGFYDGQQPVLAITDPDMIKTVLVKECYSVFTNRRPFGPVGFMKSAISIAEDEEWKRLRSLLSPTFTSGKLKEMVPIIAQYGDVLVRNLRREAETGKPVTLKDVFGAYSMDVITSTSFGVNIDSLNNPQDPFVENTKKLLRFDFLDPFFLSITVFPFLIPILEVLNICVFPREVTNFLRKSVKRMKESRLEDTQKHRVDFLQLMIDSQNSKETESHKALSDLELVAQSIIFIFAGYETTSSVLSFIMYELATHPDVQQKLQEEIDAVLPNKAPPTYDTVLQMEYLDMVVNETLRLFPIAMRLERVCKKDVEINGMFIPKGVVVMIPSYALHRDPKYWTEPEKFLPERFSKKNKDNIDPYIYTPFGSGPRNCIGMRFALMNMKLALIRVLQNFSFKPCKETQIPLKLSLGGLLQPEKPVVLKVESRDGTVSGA
Cytochrome P450 2D6, sequence (P10635 whole entry): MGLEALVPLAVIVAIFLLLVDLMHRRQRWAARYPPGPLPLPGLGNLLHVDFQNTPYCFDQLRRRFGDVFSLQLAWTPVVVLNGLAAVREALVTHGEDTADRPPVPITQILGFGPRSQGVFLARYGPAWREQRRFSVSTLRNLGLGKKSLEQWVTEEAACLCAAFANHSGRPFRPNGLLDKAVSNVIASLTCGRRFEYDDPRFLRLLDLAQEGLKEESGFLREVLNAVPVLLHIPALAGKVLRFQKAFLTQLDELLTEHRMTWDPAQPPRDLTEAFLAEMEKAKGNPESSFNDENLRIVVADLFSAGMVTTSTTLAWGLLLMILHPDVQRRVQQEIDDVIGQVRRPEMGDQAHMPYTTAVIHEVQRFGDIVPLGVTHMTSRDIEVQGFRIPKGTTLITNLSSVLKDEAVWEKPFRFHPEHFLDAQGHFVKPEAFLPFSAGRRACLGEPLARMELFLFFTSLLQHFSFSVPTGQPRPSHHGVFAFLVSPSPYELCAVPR
Cytochrome P450 2C9, sequence (P11712 whole entry): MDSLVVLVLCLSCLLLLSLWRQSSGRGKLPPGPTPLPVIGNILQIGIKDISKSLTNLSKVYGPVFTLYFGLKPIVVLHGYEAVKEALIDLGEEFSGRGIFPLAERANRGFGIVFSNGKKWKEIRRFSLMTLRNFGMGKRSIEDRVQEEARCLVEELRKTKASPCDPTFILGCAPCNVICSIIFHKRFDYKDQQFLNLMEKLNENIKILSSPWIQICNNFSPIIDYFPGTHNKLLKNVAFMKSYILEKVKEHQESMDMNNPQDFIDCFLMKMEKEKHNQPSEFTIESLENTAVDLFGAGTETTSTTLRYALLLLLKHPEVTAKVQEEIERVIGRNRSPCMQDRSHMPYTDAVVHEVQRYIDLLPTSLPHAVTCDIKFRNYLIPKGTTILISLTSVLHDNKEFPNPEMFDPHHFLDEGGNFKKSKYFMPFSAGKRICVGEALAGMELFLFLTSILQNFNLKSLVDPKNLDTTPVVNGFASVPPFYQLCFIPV

Row | SMILES | IC50 [1] | also measured
1 | O=C(O)Cn1c(SCCCNc2ccccc2)nc2ccccc21 | 2690 nM | –
2 | COc1ccc(CSc2nc3ccccc3n2CC(=O)O)cc1 | 210 nM | –
3 | COC(=O)c1ccc(CSc2nc3ccccc3n2CC(=O)O)cc1 | 10600 nM | –
4 | CCOC(=O)CCCSc1nc2ccccc2n1CC(=O)O | 4410 nM | –
5 | COc1ccc(C(C)=O)cc1CSc1nc2cc(S(C)(=O)=O)ccc2n1CC(=O)O | 41 nM | IC50 [2]: 50 nM
6 | CCOC(=O)CCCCSc1nc2ccccc2n1CC(=O)O | 2360 nM | –
7 | COC(=O)c1cccc(CSc2nc3ccccc3n2CC(=O)O)c1Br | 2900 nM | –
8 | COC(=O)c1cc(Br)cc(CSc2nc3ccccc3n2CC(=O)O)c1 | 330 nM | –
9 | CC(=O)CC(c1ccccc1)c1c(O)c2ccccc2oc1=O (centres undefined) [WARFARIN] | – | Vd [3]: 1 L/kg
10 | O=C(O)Cn1c(SCc2cccc(Br)c2)nc2ccccc21 | 370 nM | –
11 | COc1ccc(C(C)=O)cc1CSc1nc2cc(C=O)ccc2n1CC(=O)O | 4 nM | IC50 [2]: 9 nM
12 | O=C(O)Cn1c(SCCOc2ccc(Cl)cc2)nc2ccccc21 | 1500 nM | IC50 [2]: 6600 nM
13 | O=C(O)Cn1c(SCCNc2ccccc2)nc2ccccc21 | 7690 nM | –
14 | CCOc1ccc(C(C)=O)cc1CSc1nc2cc(F)ccc2n1CC(=O)O | 4 nM | IC50 [2]: 5 nM
15 | CCN(Cc1ccccc1)C(=O)c1ccc(OC)c(CSc2nc3cc(F)ccc3n2CC(=O)O)c1 | 495 nM | IC50 [2]: 725 nM
16 | O=C(O)Cn1c(SCCOc2ccccc2)nc2ccccc21 | 590 nM | –
17 | O=C(O)Cn1c(SCCc2ccccc2)nc2ccccc21 | 881 nM | –
18 | CC(=O)c1cccc(CSc2nc3ccccc3n2CC(=O)O)c1 | 230 nM | –
19 | COC(=O)c1cccc(CSc2nc3ccccc3n2CC(=O)O)c1 | 450 nM | –
20 | COC(=O)c1ccc(Br)c(CSc2nc3ccccc3n2CC(=O)O)c1 | 45 nM | –
21 | COc1ccc(C(=O)NCc2ccccc2)cc1CSc1nc2cc(F)ccc2n1CC(=O)O | 59 nM | IC50 [2]: 94 nM
22 | COC(=O)c1ccccc1CSc1nc2ccccc2n1CC(=O)O | 520 nM | –

Row | SMILES | IC50 [1] | also measured
23 | O=C(O)Cn1c(SCc2ccc(Cl)cc2)nc2ccccc21 | 160 nM | –
24 | O=C(O)Cn1c(SCCCc2ccccc2)nc2ccccc21 | 475 nM | –
25 | COc1ccc(C(C)=O)cc1CSc1nc2cc(C(C)=O)ccc2n1CC(=O)O | 33 nM | IC50 [2]: 63 nM
26 | COC(=O)c1ccc(OC)c(CSc2nc3ccccc3n2CC(=O)O)c1 | 29 nM | –
27 | CCCCCCSc1nc2ccccc2n1CC(=O)O | 1360 nM | –
28 | Cc1cccc(CSc2nc3ccccc3n2CC(=O)O)c1 | 105 nM | –
29 | O=C(O)Cn1c(SCCCOc2ccccc2)nc2ccccc21 | 786 nM | –
30 | O=C(O)Cn1c(SCCCCOc2ccccc2)nc2ccccc21 | 1400 nM | –
31 | COc1ccc(C(=O)N2CCc3ccccc32)cc1CSc1nc2cc(F)ccc2n1CC(=O)O | 3 nM | IC50 [4]: 5000 nM; remaining at 1 h [5]: 100%; IC50 [6]: 28000 nM; microsomal CLint [7]: 2 µL/min/mg; IC50 [8]: > 10000 nM; IC50 [9]: 13000 nM; microsomal CLint [10]: 91 µL/min/mg; IC50 [11]: 8 nM; IC50 [12]: > 50000 nM; solubility [13]: 789 µg/mL (≈ 1610 µM); logD [14]: 0.3; remaining at 4 h [15]: 100%; hepatocyte CLint [16]: 12 µL/min/1e6 cells; solubility [17]: 812 µg/mL (≈ 1650 µM); remaining at 4 h [18]: 93%; solubility [19]: 158 µg/mL (≈ 321 µM)
32 | COc1ccc(C(=O)N2CCOCC2)cc1CSc1nc2cc(F)ccc2n1CC(=O)O | 107 nM | IC50 [2]: 91 nM
33 | CCOC(=O)CCCCCSc1nc2ccccc2n1CC(=O)O | 1010 nM | –
34 | COc1ccc(C(C)O)cc1CSc1nc2ccccc2n1CC(=O)O (racemic) | 2200 nM | –
35 | O=C(O)Cn1c(SCc2ccc(Br)cc2)nc2ccccc21 | 220 nM | –
36 | CCNC(=O)c1ccc(OC)c(CSc2nc3cc(F)ccc3n2CC(=O)O)c1 | 16 nM | IC50 [2]: 15 nM
37 | CCCCCSc1nc2ccccc2n1CC(=O)O | 1240 nM | –
38 | CCCOc1ccc(C(C)=O)cc1CSc1nc2cc(F)ccc2n1CC(=O)O | 5 nM | IC50 [2]: 9 nM
39 | O=C(O)Cn1c(SCCOc2ccc3ccccc3c2)nc2ccccc21 | 2500 nM | –
40 | COc1ccc(C(C)=O)cc1CSc1nc2cc(C(F)(F)F)ccc2n1CC(=O)O | 3 nM | IC50 [2]: 5 nM
41 | COc1cccc(CSc2nc3ccccc3n2CC(=O)O)c1 | 72 nM | –
42 | CCN(CC)C(=O)c1ccc(OC)c(CSc2nc3cc(F)ccc3n2CC(=O)O)c1 | 72 nM | IC50 [2]: 130 nM
43 | COc1ccc(C)cc1CSc1nc2ccccc2n1CC(=O)O | 1200 nM | –
44 | O=C(O)Cn1c(SCc2cc(Cl)ccc2Cl)nc2ccccc21 | 470 nM | –

Row | SMILES | IC50 [1] | also measured
45 | O=C(O)Cn1c(SCc2ccccc2Cl)nc2ccccc21 | 370 nM | –
46 | COc1ccc(OC)c(CSc2nc3ccccc3n2CC(=O)O)c1 | 1600 nM | –
47 | COC(=O)c1cc(CSc2nc3ccccc3n2CC(=O)O)ccc1Br | 980 nM | –
48 | CC(=O)Oc1ccccc1C(=O)O [ASPIRIN] | – | Vd [3]: 1 L/kg
49 | COc1ccccc1CSc1nc2ccccc2n1CC(=O)O | 1100 nM | –
50 | Cc1ccccc1CSc1nc2ccccc2n1CC(=O)O | 810 nM | –
51 | O=C(O)Cn1c(SCc2ccc(Cl)c(Cl)c2)nc2ccccc21 | 380 nM | –
52 | O=C(O)Cn1c(SCCOc2cccc3ccccc23)nc2ccccc21 | 2000 nM | –
53 | O=C(O)Cn1c(SCc2ccccc2Br)nc2ccccc21 | 580 nM | –
54 | COc1ccc(C(C)=O)cc1CSc1nc2ccc(F)cc2n1CC(=O)O | 45 nM | IC50 [2]: 89 nM
55 | O=C(O)Cn1c(SCc2cccc(Cl)c2)nc2ccccc21 | 186 nM | –
56 | COc1ccc(C(C)=O)cc1CSc1nc2cc([N+](=O)[O-])ccc2n1CC(=O)O | 2 nM | IC50 [2]: 3 nM
57 | COc1ccc(C(=O)OC(C)C)cc1CSc1nc2ccccc2n1CC(=O)O | 150 nM | –
58 | COc1ccc(C(C)=O)cc1CSc1nc2c(F)cccc2n1CC(=O)O | 5 nM | IC50 [2]: 10 nM
59 | O=C(O)Cn1c(SCc2ccccc2)nc2ccccc21 | 388 nM | –
60 | COc1ccc(C(=O)c2ccccc2)cc1CSc1nc2cc(F)ccc2n1CC(=O)O | 1.7 nM | IC50 [2]: 4 nM
61 | CCOC(=O)CCSc1nc2ccccc2n1CC(=O)O | 11400 nM | –
62 | CCCCSc1nc2ccccc2n1CC(=O)O | 2370 nM | –
63 | CCCCOc1ccc(C(C)=O)cc1CSc1nc2cc(F)ccc2n1CC(=O)O | 9 nM | IC50 [2]: 12 nM
64 | Cc1ccc(CSc2nc3ccccc3n2CC(=O)O)cc1 | 220 nM | –
65 | CCNC(=O)CCCCSc1nc2ccccc2n1CC(=O)O | > 10000 nM | –
66 | COc1ccc(Cl)cc1CSc1nc2ccccc2n1CC(=O)O | 740 nM | –
